In PMC3667888 (Channels, 2013):
Positions count from the first letter of the chain named.

Tests used:
Type in all cases: cell-based
[1] = biological target: T1, wild-type Kv4.2/KChIP1b channels (Rattus norvegicus, UniProt Q63881)
T1 sequence (Q63881 1-630): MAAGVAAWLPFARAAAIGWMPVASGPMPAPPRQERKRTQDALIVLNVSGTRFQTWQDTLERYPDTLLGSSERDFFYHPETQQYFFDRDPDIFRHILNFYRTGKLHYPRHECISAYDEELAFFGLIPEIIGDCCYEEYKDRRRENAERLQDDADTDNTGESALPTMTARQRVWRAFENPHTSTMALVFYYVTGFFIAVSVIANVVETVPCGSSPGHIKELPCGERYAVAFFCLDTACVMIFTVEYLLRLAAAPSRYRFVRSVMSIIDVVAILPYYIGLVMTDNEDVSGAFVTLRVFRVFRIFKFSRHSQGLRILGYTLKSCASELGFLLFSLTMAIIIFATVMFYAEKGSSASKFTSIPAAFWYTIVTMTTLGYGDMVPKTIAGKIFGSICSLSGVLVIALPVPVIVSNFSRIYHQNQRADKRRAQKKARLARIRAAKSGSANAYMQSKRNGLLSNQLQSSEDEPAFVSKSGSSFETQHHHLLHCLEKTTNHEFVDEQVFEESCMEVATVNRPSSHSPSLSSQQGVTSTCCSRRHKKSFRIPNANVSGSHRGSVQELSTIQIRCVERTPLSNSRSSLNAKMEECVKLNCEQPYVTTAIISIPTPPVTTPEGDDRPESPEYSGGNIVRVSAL
Procedure, shortened: (§1)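 Rat Kv4.2 (WT or QuikChange mutant) RNA co-injected equimolar with KChIP1b, 5–10 ng/oocyte, into Xenopus oocytes held 1–5 d at 17–19 °C. Two-electrode voltage clamp at room temperature in perfused Na/K methanesulfonate HEPES saline, pH 7.4–7.5, with P/−4 or P/−6 leak subtraction. Peak current at +40 mV (from −90 mV) after 10 min of 10 μM AA is expressed relative to pre-AA current. Mean ± SE, n = cells.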

[2] = biological target: T2, Kv4.2 V261F mutant channels (co-injected with KChIP1b) (Rattus norvegicus, UniProt Q63881, V261F); test: Two-electrode voltage clamp, V261F mutant Kv4.2/KChIP1b in Xenopus oocytes
T2 sequence (Q63881 1-630 V261F): T1 sequence (Q63881 1-630) with V261F
Procedure, shortened: as §1

[3] = biological target: T3, Kv4.2 K318Q mutant channels (co-injected with KChIP1b) (Rattus norvegicus, UniProt Q63881, K318Q); test: Two-electrode voltage clamp, K318Q mutant Kv4.2/KChIP1b in Xenopus oocytes
T3 sequence (Q63881 1-630 K318Q): T1 sequence (Q63881 1-630) with K318Q
Procedure, shortened: as §1

[4] = biological target: T4, Kv4.2 R311Q mutant channels (co-injected with KChIP1b) (Rattus norvegicus, UniProt Q63881, R311Q); test: Two-electrode voltage clamp, R311Q mutant Kv4.2/KChIP1b in Xenopus oocytes; conditions: 10 µM AA, 10 min
T4 sequence (Q63881 1-630 R311Q): T1 sequence (Q63881 1-630) with R311Q

[5] = read-out: inhibition of the peak K+ current

SMILES: CCCCC/C=C\C/C=C\C/C=C\C/C=C\CCCC(=O)O [AA, arachidonic acid]
- V1/2 of conductance-voltage curve with AA ([1]; 10 µM AA, WT): −13.4 mV
- rightward shift in V1/2 of the conductance-voltage relationship in the presence of AA ([1]; 10 µM AA, WT): +7 mV
- slope factor (k) of Boltzmann fit with AA ([1]; 10 µM AA, WT): 12.1
- decrease in Kv4.2 currents ([1]; 10 µM AA, n = 3, same batch of oocytes as Kv1.2/2.1, +40 mV test potential): 30.7 ± 1.8%
- Kd ([1]; fitted Kd for AA inhibition of peak current, Hill equation, nH = 1, +40 mV, 1 to 300 µM AA, WT): 21.1 µM
- inhibition at 10 µM [1, 5]: 30%
- V1/2 of conductance-voltage curve with AA ([2]; 10 µM AA, V261F): −17.1 mV
- slope factor (k) of Boltzmann fit with AA ([2]; 10 µM AA, V261F): 10.9
- inhibition at 10 µM [2, 5]: 18%
- V1/2 of conductance-voltage curve with AA ([3]; 10 µM AA, K318Q): −8.6 mV
- slope factor (k) of Boltzmann fit with AA ([3]; 10 µM AA, K318Q): 11.3
- inhibition at 10 µM [3, 5]: 12%
- inhibition of peak K+ current by AA, effect of mutation [4]: did not significantly disrupt the inhibitory effects of AA
